Activity calls are given as the source filed them. No cut-off for these calls is given here.
Legend:
[1] = biological target: T1, Serine protease 1 (Bos taurus) (UniProt P00760); assay: Inhibition of bovine trypsin
T1 sequence (whole entry): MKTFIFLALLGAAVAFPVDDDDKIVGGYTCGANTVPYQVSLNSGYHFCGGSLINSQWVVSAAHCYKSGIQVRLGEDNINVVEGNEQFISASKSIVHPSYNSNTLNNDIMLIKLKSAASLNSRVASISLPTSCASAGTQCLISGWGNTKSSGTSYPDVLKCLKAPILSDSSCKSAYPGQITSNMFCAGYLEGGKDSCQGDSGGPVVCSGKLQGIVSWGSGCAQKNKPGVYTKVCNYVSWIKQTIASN
Procedure, shortened: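 Irreversible inhibition assayed by incubation at 25 °C in 0.1 M Hepes, 0.01 M CaCl2, pH 7.5 (2% DMSO), inhibitor 1.0–450 μM. Timed aliquots were read for residual activity on Cbz-Arg-SBzl with DTNB at 410 nm. Pseudo-first-order k_obs came from ln vt/vo vs time, using 5–10 points over 2–3 half-lives, three k_obs per inhibitor. DMSO-only controls were run. For no-inhibition lines, none was seen after 25 min.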

[2] = biological target: T2, Granzyme K (Rattus norvegicus) (UniProt P49864); assay: Inhibition of rat granzyme K
T2 sequence (whole entry): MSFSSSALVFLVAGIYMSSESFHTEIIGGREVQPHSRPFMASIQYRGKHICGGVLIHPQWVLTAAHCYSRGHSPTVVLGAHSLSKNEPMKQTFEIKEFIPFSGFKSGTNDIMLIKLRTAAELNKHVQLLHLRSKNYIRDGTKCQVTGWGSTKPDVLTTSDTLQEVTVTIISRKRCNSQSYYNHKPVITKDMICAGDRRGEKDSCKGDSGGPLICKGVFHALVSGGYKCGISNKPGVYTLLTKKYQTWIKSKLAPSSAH
Procedure, shortened: (§1)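 Native rat granzyme K, purified by size-exclusion in 1 M NaCl then MonoS cation exchange. Incubated with inhibitor (1.0–450 μM) at 25 °C in 0.1 M Hepes, 0.01 M CaCl2, pH 7.5 (7.1% DMSO). Timed aliquots were read for residual activity on Cbz-Arg-SBzl with DTNB at 405 nm. k_obs came from ln vt/vo vs time, one or two per inhibitor. For no-inhibition lines, none was seen after 25 min.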

[3] = biological target: T3, Granzyme A (Homo sapiens) (UniProt P12544); assay: Inhibition of human granzyme A
T3 sequence (whole entry): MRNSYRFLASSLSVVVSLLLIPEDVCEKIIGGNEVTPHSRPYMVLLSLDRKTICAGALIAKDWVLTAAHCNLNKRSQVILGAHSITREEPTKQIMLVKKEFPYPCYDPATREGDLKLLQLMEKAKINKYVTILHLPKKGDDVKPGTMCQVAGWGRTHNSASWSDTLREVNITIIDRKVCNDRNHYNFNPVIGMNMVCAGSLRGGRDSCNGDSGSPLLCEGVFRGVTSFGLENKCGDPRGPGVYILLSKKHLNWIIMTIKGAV
Procedure, shortened: (§2)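 Recombinant human and rat granzyme A, incubated with inhibitor (1.0–450 μM) at 25 °C in 0.1 M Hepes, 0.01 M CaCl2, pH 7.5 (7.6% DMSO). Timed aliquots were read for residual activity on Cbz-Arg-SBzl with DTNB at 405 nm. k_obs came from ln vt/vo vs time over 5–10 points and 2–3 half-lives, two k_obs per inhibitor. DMSO controls were run.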

Tryptase (Homo sapiens) [4] = biological target: T4, Tryptase (Homo sapiens) (UniProt Q9BZJ3+Q15661+Q9NRR2); assay: Compound was evaluated to inhibit mast cell tryptase; No inhibition; type: protein assay
Procedure, shortened: (§3)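 Human lung mast cell tryptase, high-molecular-weight form, heparin-free, active sites titrated with MUGB. Incubated with inhibitor at 25 °C in 0.1 M Hepes, 10% glycerol, 10 mM heparin, pH 7.5 (7.1% DMSO). […] DMSO controls were run.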

Tryptase (Homo sapiens) [5] = biological target: T4, Tryptase (Homo sapiens); assay: Inhibition of mast cell tryptase; type: protein assay; procedure, shortened: as §3
[6] = biological target: T5, Granzyme A (Rattus norvegicus) (UniProt Q8CJF4); assay: Inhibition of rat granzyme A.; procedure, shortened: as §2
T5 sequence (whole entry): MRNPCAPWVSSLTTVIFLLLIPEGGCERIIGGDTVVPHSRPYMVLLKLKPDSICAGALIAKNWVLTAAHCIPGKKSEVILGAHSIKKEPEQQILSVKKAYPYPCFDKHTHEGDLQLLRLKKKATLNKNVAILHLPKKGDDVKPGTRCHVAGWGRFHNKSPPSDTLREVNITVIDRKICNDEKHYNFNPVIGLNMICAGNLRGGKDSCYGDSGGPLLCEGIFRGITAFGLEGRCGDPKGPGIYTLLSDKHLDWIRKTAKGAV

[7] = biological target: T2, Granzyme K (Rattus norvegicus); assay: Compound was evaluated to inhibit rat granzyme K; No inhibition; procedure, shortened: as §1

Compound | K obs / 1 [1] | kobs/[I] (second-order inactivation rate constant) [2] | kobs/[I] (second-order inactivation rate constant) [3] | K obs / 1 (Tryptase (Homo sapiens) [4]) | kobs/[I] (second-order inhibition rate constant) (Tryptase (Homo sapiens) [5]) | K obs / 1 [6] | K obs / 1 [7]
C[C@@H](O)[C@H](NC(=O)OCc1ccccc1)C(=O)NC(c1ccc(C(=N)N)cc1)P(=O)(Oc1ccccc1)Oc1ccccc1 (stereo partly drawn) | 97 M⁻¹ s⁻¹ | 3 M⁻¹ s⁻¹ | 2220 M⁻¹ s⁻¹ | inactive | – | – | –
N=C(N)c1ccc(C(NC(=O)CCC(=O)O)P(=O)(Oc2ccccc2)Oc2ccccc2)cc1 (stereo not drawn) | 45 M⁻¹ s⁻¹ | 0.3 M⁻¹ s⁻¹ | 857 M⁻¹ s⁻¹ | – | 0.2 M⁻¹ s⁻¹ | – | –
NC(N)c1ccc(C(NC(=O)c2cccc(Oc3ccccc3)c2)P(=O)(Oc2ccccc2)Oc2ccccc2)cc1 (stereo not drawn) | 50 M⁻¹ s⁻¹ | 1 M⁻¹ s⁻¹ | 340 M⁻¹ s⁻¹ | inactive | – | 470 M⁻¹ s⁻¹ | –
NCCCCC(NC(=O)OCc1ccccc1)P(=O)(Oc1ccccc1)Oc1ccccc1 (stereo not drawn) | 6240 M⁻¹ s⁻¹ | 23 M⁻¹ s⁻¹ | 1210 M⁻¹ s⁻¹ | – | 89 M⁻¹ s⁻¹ | – | –
N=C(N)c1ccc(C(NC(=O)/C=C/c2cccs2)P(=O)(Oc2ccccc2)Oc2ccccc2)cc1 (stereo not drawn) | 300 M⁻¹ s⁻¹ | 4 M⁻¹ s⁻¹ | 740 M⁻¹ s⁻¹ | – | 1 M⁻¹ s⁻¹ | 430 M⁻¹ s⁻¹ | –
CC(C)(C)OC(=O)N[C@H](Cc1ccccc1)C(=O)N1CCC[C@H]1C(=O)NC(c1ccc(C(N)N)cc1)P(=O)(Oc1ccccc1)Oc1ccccc1 (stereo partly drawn) | 130 M⁻¹ s⁻¹ | 56 M⁻¹ s⁻¹ | 170 M⁻¹ s⁻¹ | – | 0.4 M⁻¹ s⁻¹ | – | –
NC(N)c1ccc(C(NC(=O)[C@@H]2CCCN2C(=O)CNS(=O)(=O)Cc2ccccc2)P(=O)(Oc2ccccc2)Oc2ccccc2)cc1 (stereo partly drawn) | 37100 M⁻¹ s⁻¹ | 87 M⁻¹ s⁻¹ | 3650 M⁻¹ s⁻¹ | – | 2 M⁻¹ s⁻¹ | – | –
CC(C)[C@H](NC(=O)OCc1ccccc1)C(=O)NC(c1ccc(C(=N)N)cc1)P(=O)(Oc1ccccc1)Oc1ccccc1 (stereo partly drawn) | 41 M⁻¹ s⁻¹ | 0.7 M⁻¹ s⁻¹ | 6.7 M⁻¹ s⁻¹ | – | 21.2 M⁻¹ s⁻¹ | – | –
N=C(N)c1ccc(C(NC(=O)[C@@H]2CCCN2C(=O)OCc2ccccc2)P(=O)(Oc2ccccc2)Oc2ccccc2)cc1 (stereo partly drawn) | 910 M⁻¹ s⁻¹ | 34 M⁻¹ s⁻¹ | 790 M⁻¹ s⁻¹ | – | 1.2 M⁻¹ s⁻¹ | – | –
C[C@H](NC(=O)[C@@H](CC(=O)OC(C)(C)C)NC(=O)OCc1ccccc1)C(=O)NC(c1ccc(C(=N)N)cc1)P(=O)(Oc1ccccc1)Oc1ccccc1 (stereo partly drawn) | 2000 M⁻¹ s⁻¹ | – | 280 M⁻¹ s⁻¹ | – | 3 M⁻¹ s⁻¹ | – | inactive
C[C@H](NC(=O)[C@@H](C)NC(=O)OCc1ccccc1)C(=O)NC(c1ccc(C(=N)N)cc1)P(=O)(Oc1ccccc1)Oc1ccccc1 (stereo partly drawn) | 3620 M⁻¹ s⁻¹ | 5 M⁻¹ s⁻¹ | 820 M⁻¹ s⁻¹ | – | 2 M⁻¹ s⁻¹ | 480 M⁻¹ s⁻¹ | –
N=C(N)c1ccc(C(NC(=O)[C@H](CCCCN)NC(=O)OCc2ccccc2)P(=O)(Oc2ccccc2)Oc2ccccc2)cc1 (stereo partly drawn) | 30 M⁻¹ s⁻¹ | 1 M⁻¹ s⁻¹ | 30 M⁻¹ s⁻¹ | inactive | – | 15 M⁻¹ s⁻¹ | –
N=C(N)c1ccc(C(NC(=O)[C@@H]2CCCN2C(=O)CCc2ccccc2)P(=O)(Oc2ccccc2)Oc2ccccc2)cc1 (stereo partly drawn) | 1520 M⁻¹ s⁻¹ | 50 M⁻¹ s⁻¹ | 1510 M⁻¹ s⁻¹ | – | 0.4 M⁻¹ s⁻¹ | – | –
N=C(N)c1ccc(C(NC(=O)[C@@H]2CCCN2C(=O)c2ccccc2Oc2ccccc2)P(=O)(Oc2ccccc2)Oc2ccccc2)cc1 (stereo partly drawn) | 7760 M⁻¹ s⁻¹ | 60 M⁻¹ s⁻¹ | 610 M⁻¹ s⁻¹ | – | 0.9 M⁻¹ s⁻¹ | – | –
NC(N)c1ccc(C(NC(=O)OCc2cccc3ccccc23)P(=O)(Oc2ccccc2)Oc2ccccc2)cc1 (stereo not drawn) | 30 M⁻¹ s⁻¹ | 12 M⁻¹ s⁻¹ | 160 M⁻¹ s⁻¹ | inactive | – | 90 M⁻¹ s⁻¹ | –
NCCCCCC(NC(=O)OCc1ccccc1)P(=O)(Oc1ccccc1)Oc1ccccc1 (stereo not drawn) | 21 M⁻¹ s⁻¹ | 1.1 M⁻¹ s⁻¹ | 23 M⁻¹ s⁻¹ | – | 0.7 M⁻¹ s⁻¹ | – | –
N=C(N)c1ccc(C(NC(=O)/C=C/c2ccccc2)P(=O)(Oc2ccccc2)Oc2ccccc2)cc1 (stereo not drawn) | 110 M⁻¹ s⁻¹ | 3 M⁻¹ s⁻¹ | 400 M⁻¹ s⁻¹ | – | 0.3 M⁻¹ s⁻¹ | 340 M⁻¹ s⁻¹ | –
N=C(N)c1ccc(C(NC(=O)/C=C/c2ccco2)P(=O)(Oc2ccccc2)Oc2ccccc2)cc1 (stereo not drawn) | 360 M⁻¹ s⁻¹ | 32 M⁻¹ s⁻¹ | 1740 M⁻¹ s⁻¹ | inactive | – | 1740 M⁻¹ s⁻¹ | –
C[C@H](NC(=O)OCc1ccccc1)C(=O)N[C@H](C)C(=O)N[C@@H](C)C(=O)NC(c1ccc(C(N)N)cc1)P(=O)(Oc1ccccc1)Oc1ccccc1 (stereo partly drawn) | 1780 M⁻¹ s⁻¹ | 7 M⁻¹ s⁻¹ | 730 M⁻¹ s⁻¹ | – | 2 M⁻¹ s⁻¹ | 590 M⁻¹ s⁻¹ | –
C[C@H](NC(=O)[C@H]1CCCN1C(=O)OCc1ccccc1)C(=O)NC(c1ccc(C(=N)N)cc1)P(=O)(Oc1ccccc1)Oc1ccccc1 (stereo partly drawn) | 240 M⁻¹ s⁻¹ | 5 M⁻¹ s⁻¹ | 380 M⁻¹ s⁻¹ | – | 1 M⁻¹ s⁻¹ | – | –
C[C@H](NC(=O)[C@@H](C)NC(=O)CCC(=O)O)C(=O)NC(c1ccc(C(=N)N)cc1)P(=O)(Oc1ccccc1)Oc1ccccc1 (stereo partly drawn) | 640 M⁻¹ s⁻¹ | 0.3 M⁻¹ s⁻¹ | 260 M⁻¹ s⁻¹ | – | 0.7 M⁻¹ s⁻¹ | – | –
N=C(N)c1ccc(C(NC(=O)[C@@H]2CCCN2C(=O)CC(c2ccccc2)c2ccccc2)P(=O)(Oc2ccccc2)Oc2ccccc2)cc1 (stereo partly drawn) | 2660 M⁻¹ s⁻¹ | 1830 M⁻¹ s⁻¹ | 250 M⁻¹ s⁻¹ | inactive | – | – | –
NC(N)c1ccc(C(NC(=O)c2ccccc2Oc2ccccc2)P(=O)(Oc2ccccc2)Oc2ccccc2)cc1 (stereo not drawn) | 670 M⁻¹ s⁻¹ | 1 M⁻¹ s⁻¹ | 540 M⁻¹ s⁻¹ | – | 0.4 M⁻¹ s⁻¹ | 340 M⁻¹ s⁻¹ | –
C[C@H](NC(=O)[C@@H](CC(=O)O)NC(=O)OCc1ccccc1)C(=O)NC(c1ccc(C(=N)N)cc1)P(=O)(Oc1ccccc1)Oc1ccccc1 (stereo partly drawn) | 2550 M⁻¹ s⁻¹ | 6 M⁻¹ s⁻¹ | 240 M⁻¹ s⁻¹ | – | 0.7 M⁻¹ s⁻¹ | – | –
C[C@H](NC(=O)[C@@H](Cc1ccccc1)NC(=O)OCc1ccccc1)C(=O)NC(c1ccc(C(N)N)cc1)P(=O)(Oc1ccccc1)Oc1ccccc1 (stereo partly drawn) | 3010 M⁻¹ s⁻¹ | 4.2 M⁻¹ s⁻¹ | 1770 M⁻¹ s⁻¹ | – | 4 M⁻¹ s⁻¹ | – | –
N=C(N)c1ccc(CC(NC(=O)OCc2ccccc2)P(=O)(Oc2ccccc2)Oc2ccccc2)cc1 (stereo not drawn) | 24 M⁻¹ s⁻¹ | 2.1 M⁻¹ s⁻¹ | 2750 M⁻¹ s⁻¹ | – | 17 M⁻¹ s⁻¹ | – | –
